Source: PubChem
iPSC survival up: enhancers of single-cell hiPSC survival, primary screen, ATPlite luminescence. 100% = ROCK inhibitor wells, 0% = DMSO. survival enhancement, % at 20 µM. actives 0.044% (n = 360,000). AID 602274, 2012; in the data active = survival enhancement above about 18%;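 note: cells exposed to compounds for 16 hours before the ATP read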
PPC-1+TRAIL kill: compounds killing PPC-1 cancer cells with TRAIL present, primary screen, TRAIL potentiator project, ATPLite luminescence, uHTS; PPC-1 cells + TRAIL, ATPLite viability luminescence; cell killing (% activity), % at 4 µM or 5 µM; actives 0.41% (n = 220,000); AID 1443, 2008;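 active = cell killing above 50% in the first pass at 4 µM, then a duplicate retest at 5 µM averaging 50% or more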
FLuc inh counter: firefly luciferase enzyme inhibitors, primary screen, artefact control for luciferase-based inhibitor screens, biochemical, luminescence, ATPLite; Luciferin 4-monooxygenase (Photinus pyralis), P08659; inhibition, % at 10 µM; actives 1.5% (n = 200,000); 10 min; AID 1006, 2008;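 active = inhibition above about 50% when tested at 10 µM, limit read from the data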
Target sequence (P08659 whole entry, looked up): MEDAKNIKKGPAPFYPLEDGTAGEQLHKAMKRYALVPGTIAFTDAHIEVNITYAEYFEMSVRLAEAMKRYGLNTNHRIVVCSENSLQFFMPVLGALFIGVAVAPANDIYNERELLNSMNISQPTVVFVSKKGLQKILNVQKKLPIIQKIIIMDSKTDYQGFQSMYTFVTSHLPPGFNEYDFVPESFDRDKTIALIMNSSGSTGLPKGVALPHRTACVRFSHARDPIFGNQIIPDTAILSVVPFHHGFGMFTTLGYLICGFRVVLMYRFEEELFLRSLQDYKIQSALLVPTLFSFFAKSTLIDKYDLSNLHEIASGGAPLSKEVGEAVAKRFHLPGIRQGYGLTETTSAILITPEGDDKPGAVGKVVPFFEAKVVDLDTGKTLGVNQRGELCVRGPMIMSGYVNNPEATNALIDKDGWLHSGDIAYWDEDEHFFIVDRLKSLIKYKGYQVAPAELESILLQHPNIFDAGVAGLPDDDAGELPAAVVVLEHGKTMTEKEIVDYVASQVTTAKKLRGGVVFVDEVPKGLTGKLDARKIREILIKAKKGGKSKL
TRAIL sens C8: viability loss with TRAIL in NB7+C8 cells, primary screen, TRAIL sensitizer project, cell-based, ATPlite luminescence. inhibition (viability loss, TRAIL sensitization), % at 10 µM. AID 624354, 2012. actives 1% (n = 360,000);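 active = compounds causing at least 50% loss of cell viability in the single-dose screen, relative to plate controls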
beta cell repl: inducers of MIN6 beta-cell proliferation, primary screen, ATP luminescence, uHTS. actives 0.29% (n = 330,000). AID 2380, 2010. MIN6 cells proliferation, ATPlite luminescence, 48 h; cells starved in 0.2% serum; 100% = growth in 10% serum. proliferation, % at 10 µM;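 active = compounds whose signal lies at least 3.5 SD above the mean of all wells on their plate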
FLuc stim CS: FLuc activators, initial screening, artefact control for FLuc-dependent activation tests, biochemical, ATPlite luminescence | Luciferin 4-monooxygenase (Photinus pyralis), P08659 | ATPlite luciferase biochemical, 10 min; 0 = ATP-free wells, 1 = DMSO control | activation factor at 10 µM | 200,000 tested, under 10 active | AID 1027, 2008;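 active = luciferase activation factor, scaled between plate controls, of at least 2 with compound at 10 µM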
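Assay system: Luciferase/luciferin detection reagent, cell-free biochemical luciferase assay / Also added: ATP substrate / Schedule: 10 min at ambient temperature / Measured by: luminescence measurement of luciferase light output / Benchmarks: low control with PBS replacing ATP, high control enzyme plus ATP without compound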
Each line names hits and unclear results; the compound was inactive in the other large screens. Sampled rows, rich in hits. Any-hit rate of the full collection: about 1.8%.

CSc1nc(O)c(/C=C2\C=Nc3ccccc32)[nH]1	FLuc inh counter 60
CCCCSc1ccc2nc(-c3ccc(C#N)cc3)cn2c1	none
COc1ccc(C=C2OC(=O)C(C(C)=O)=C2O)cc1	TRAIL sens C8 84 (no result: PPC-1+TRAIL kill, FLuc inh counter, beta cell repl, FLuc stim CS)
CCC(Cc1ccccc1)NC(=O)c1ccc2nc(N3CCOCC3)sc2c1 (centres undefined)	none (no result: PPC-1+TRAIL kill, FLuc inh counter, FLuc stim CS)
O=C(CN1C(=O)C(=O)N(CCC2=CCCCC2)C1=O)Nc1ccc(F)cc1F	none (no result: PPC-1+TRAIL kill, FLuc inh counter, FLuc stim CS)
CNS(=O)(=O)c1cccc(C(=O)OCC(=O)Nc2ccc(N3CCCCC3)cc2)c1	none
CC1CCCN(C(=O)CCS(=O)(=O)c2ccc3c(c2)NC(=O)C(C)S3)C1 (centres undefined)	none (no result: PPC-1+TRAIL kill, FLuc inh counter, FLuc stim CS)
COC(=O)C1C(=O)c2c([nH]c(C(=O)OC3CCCCC3)c2C)CC1C (centres undefined)	none
CCOC(=O)c1cc(C(=O)Nc2cccc(C)c2)nn1C	FLuc inh counter 60
Cc1cccc(Nc2nc(N)nc(CCl)n2)c1	TRAIL sens C8 90 (no result: FLuc inh counter, FLuc stim CS)
Clc1ccc(-c2nc3n(n2)Cc2ccccc2-3)cc1	FLuc inh counter 58, TRAIL sens C8 59
Cc1nc(-c2coc3cc(O)c(C)cc3c2=O)cs1	FLuc inh counter 83, TRAIL sens C8 60
CCn1c(C)cc(C(=O)COC(=O)c2ccccc2[N+](=O)[O-])c1C	TRAIL sens C8 93.2 (no result: PPC-1+TRAIL kill, FLuc inh counter, FLuc stim CS)
CC(=O)C1=C(O)C(=Cc2ccccc2)OC1=O	none (no result: PPC-1+TRAIL kill, FLuc inh counter, beta cell repl, FLuc stim CS)
C[C@@H](NC(=O)[C@@H]1Cc2ccccc2CN1)C(=O)Nc1ccc2c(c1)OCO2	iPSC survival up 26 (no result: PPC-1+TRAIL kill, FLuc inh counter, FLuc stim CS)
O=C(N/N=C\c1ccccn1)c1ccccc1O	FLuc inh counter 69.0
O=C(Nc1nc2ccccc2[nH]1)c1ccc(OC(F)F)cc1	TRAIL sens C8 83.2 (no result: PPC-1+TRAIL kill, FLuc inh counter, FLuc stim CS)
N#Cc1cccc(NC(=O)Cn2cnc(S(=O)(=O)N3CCCCC3)c2)c1	none (no result: PPC-1+TRAIL kill, FLuc inh counter, FLuc stim CS)
O=C(N/N=C\c1ccncc1)c1ccccc1O	FLuc inh counter 68.8
CCOC(=O)/C(=C/c1ccc(OC(F)F)cc1)C1=Nn2c(nnc2-c2ccc(Cl)cc2)SC1	TRAIL sens C8 90 (no result: PPC-1+TRAIL kill, FLuc inh counter, beta cell repl, FLuc stim CS)
CN(C)c1ccc(C(=O)/C=C/c2ccccc2)cc1	FLuc inh counter 78
COc1ccc(NC(=O)C2(N(CC(C)C)C(=O)Cn3nnnc3N)CCCCC2)cc1	PPC-1+TRAIL kill 56
COC(=O)c1sccc1S(=O)(=O)Nc1ccc(C(O)(C(F)(F)F)C(F)(F)F)cc1	none (no result: PPC-1+TRAIL kill, FLuc inh counter, beta cell repl, FLuc stim CS)
COc1ccc2cc(-c3cc(C(=O)OCC(=O)NC4CCS(=O)(=O)C4)c4ccccc4n3)ccc2c1 (centres undefined)	PPC-1+TRAIL kill 95, FLuc inh counter 95, TRAIL sens C8 92 (no result: beta cell repl)
Cc1ccc(Cc2cnc(NC(=O)c3cccs3)s2)cc1	none
O=c1[nH]c(=S)c2[nH]c(=S)n(-c3ccccc3)c2[nH]1	none (no result: PPC-1+TRAIL kill, FLuc inh counter, beta cell repl, FLuc stim CS)
Nc1c(Cl)ncnc1N/N=C/c1ccc2ccccc2n1	PPC-1+TRAIL kill 62, FLuc inh counter 72 (no result: beta cell repl)
O=C(O)C1CCN(C(=O)COc2ccc(Br)cc2)CC1	none
COc1ccc2nc3cc(Cl)ccc3c(Nc3ccc(O)c(CN4CCN(C)CC4)c3)c2c1	TRAIL sens C8 74 (no result: PPC-1+TRAIL kill, FLuc inh counter, beta cell repl, FLuc stim CS)
COC(=O)c1ccc2nc(NC(=O)C3CCCCC3)sc2c1	none
CN(c1ccccc1)S(=O)(=O)c1ccc(-c2ccccc2)cc1	none (no result: PPC-1+TRAIL kill, FLuc inh counter, FLuc stim CS)
COc1ccc2cc(C#N)c(SCC(=O)N3CCCC3)nc2c1	none
Cc1ccc(S(=O)(=O)NC2CCCCCCC2)cc1	none (no result: PPC-1+TRAIL kill, FLuc inh counter, FLuc stim CS)
C/C(=N\Nc1ncc(Cl)cc1Cl)c1ccccn1	FLuc inh counter 94, TRAIL sens C8 89 (no result: beta cell repl)
O=C(Cc1csc(N2CCOCC2)n1)N/N=C/c1ccc(Cl)cc1Cl	none
COc1cccc2cc(-c3nnc(-c4ccccc4)o3)c(=O)oc12	FLuc inh counter 91 (no result: PPC-1+TRAIL kill)
Cc1ccc(S(=O)(=O)/N=C2\C=C(Nc3ccc(O)cc3)C(=O)c3ccccc32)cc1	TRAIL sens C8 93 (no result: PPC-1+TRAIL kill, FLuc inh counter, FLuc stim CS)
COc1cc(CN2CCN(C(=O)c3ccccc3F)CC2)cc(OC)c1OC	none (no result: PPC-1+TRAIL kill, FLuc inh counter, FLuc stim CS)
